Reference: publication PMC6702078 (Biochemical pharmacology, 2019)

Tests used:
[1] = target: hCYP2D6 (Homo sapiens, UniProt P10635); assay: Cytochrome P450 inhibition CYP2D6; type: in vitro ADME
[2] = test system: castration-resistant PC-3 PC cells; assay: Cell viability; type: cell-based, human; details: for IC20 / IC50 / IC70 / IC90: Homo sapiens, 96 h; for IC20: read-out: ED20; for IC50: read-out: ED50; for IC70: read-out: ED70; for IC90: read-out: ED90; for effect on viability: PC-3, escalating concentrations, 96 hours (Fig.5D)
[3] = Mouse liver microsome stability; type: in vitro ADME; details: male, CD-1, mouse, liver microsomes, pH 7.4
[4] = target: hCYP3A4 (Homo sapiens, UniProt P08684); assay: Cytochrome P450 inhibition CYP3A4; type: in vitro ADME
hCYP3A4, sequence (P08684 whole entry): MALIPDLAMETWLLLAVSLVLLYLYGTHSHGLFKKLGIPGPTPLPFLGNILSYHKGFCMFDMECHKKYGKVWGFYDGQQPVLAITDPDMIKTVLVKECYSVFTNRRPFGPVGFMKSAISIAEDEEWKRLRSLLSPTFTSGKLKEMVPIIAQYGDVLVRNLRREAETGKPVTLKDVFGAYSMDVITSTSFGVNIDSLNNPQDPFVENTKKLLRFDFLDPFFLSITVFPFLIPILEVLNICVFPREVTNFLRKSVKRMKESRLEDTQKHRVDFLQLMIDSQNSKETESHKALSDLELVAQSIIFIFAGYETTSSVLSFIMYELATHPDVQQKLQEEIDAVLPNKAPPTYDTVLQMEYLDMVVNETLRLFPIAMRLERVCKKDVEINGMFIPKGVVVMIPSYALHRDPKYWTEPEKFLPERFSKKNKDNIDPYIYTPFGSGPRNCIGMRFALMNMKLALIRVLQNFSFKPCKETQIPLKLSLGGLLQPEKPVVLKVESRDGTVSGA

[5] = Human liver microsome stability; type: in vitro ADME; details: both, liver microsomes, pH 7.4
[6] = test system: castration-resistant DU-145 PC cells; assay: Cell viability; type: cell-based, human; details: for ED20 / ED50 / ED70 / ED90: DU-145, 96 hours, CellTiter Blue; for effect on viability: DU-145, escalating concentrations, 96 hours (Fig.5E)
[7] = Mouse plasma stability; type: in vitro ADME; details: for half-life at 1 μM: male, C57BL/6, mouse, pH 7.4
[8] = test system: androgen-dependent LNCaP PC cells; assay: Cell viability; type: cell-based, human; details: for IC20 / IC50 / IC70 / IC90: Homo sapiens, 96 h; for IC20: read-out: ED20; for IC50: read-out: ED50; for IC70: read-out: ED70; for IC90: read-out: ED90; for effect on viability: escalating concentrations, 96 hours (Fig.5C)
[9] = Kinetic aqueous solubility in PBS; type: physicochemical; details: phosphate buffered saline, pH 7.4, aqueous buffer, kinetic from dmso stock
[10] = target: hCYP2C9 (Homo sapiens, UniProt P11712); assay: Cytochrome P450 inhibition CYP2C9; type: in vitro ADME
hCYP2C9, sequence (P11712 whole entry): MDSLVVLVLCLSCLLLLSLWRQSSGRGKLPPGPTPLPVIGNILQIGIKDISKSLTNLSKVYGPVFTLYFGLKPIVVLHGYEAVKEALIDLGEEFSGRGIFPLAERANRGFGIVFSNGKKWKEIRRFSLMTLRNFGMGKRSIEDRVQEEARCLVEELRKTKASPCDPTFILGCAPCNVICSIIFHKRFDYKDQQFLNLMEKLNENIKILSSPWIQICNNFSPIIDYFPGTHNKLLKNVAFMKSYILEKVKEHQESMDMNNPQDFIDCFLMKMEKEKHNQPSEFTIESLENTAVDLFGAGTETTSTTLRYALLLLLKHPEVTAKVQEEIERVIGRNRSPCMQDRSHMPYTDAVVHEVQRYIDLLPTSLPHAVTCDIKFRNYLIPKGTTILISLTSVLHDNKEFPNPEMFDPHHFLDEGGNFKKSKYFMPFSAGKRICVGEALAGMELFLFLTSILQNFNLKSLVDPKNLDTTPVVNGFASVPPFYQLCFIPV

[11] = test system: PSA expression; assay: PSA expression by Western blot in LNCaP expressing AR-V7; type: cell-based, human; details: LNCaP stably expressing AR-V7, 10μM, 24 hrs
How it was run: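 Cells were lysed in 1x SDS sample buffer (1 × 10^7 cells/ml) and boiled 5 min. PSA and AR levels were assessed by SDS-PAGE and Western blot.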

[12] = test system: AR transcriptional activity; assay: AR luciferase reporter assay in LNCaP with R1881; type: cell-based, human; details: R1881 2.5nM, 8 hrs
[13] = test system: PARP1 enzymatic activity in PC cells; assay: PARP-1 inhibitory assay in human cell culture; type: cell-based
How it was run: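 Graded doses of test compound were added in complete medium for 24 or 48 h. Cells were lysed in SDS sample buffer at 1 × 10^7 cells/ml and boiled 5 min. Poly(ADP-ribose) was assessed by SDS-PAGE and Western blot with mouse anti-pADPr (1:500).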

[14] = target: PARP-1 (Homo sapiens, UniProt P09874); assay: PARP-1 activity assay in cell free system; type: biochemical; details: inhibitors at 10μM; pADPr Western blot and colorimetric assay (Fig.4C-D)
PARP-1, sequence (P09874 whole entry): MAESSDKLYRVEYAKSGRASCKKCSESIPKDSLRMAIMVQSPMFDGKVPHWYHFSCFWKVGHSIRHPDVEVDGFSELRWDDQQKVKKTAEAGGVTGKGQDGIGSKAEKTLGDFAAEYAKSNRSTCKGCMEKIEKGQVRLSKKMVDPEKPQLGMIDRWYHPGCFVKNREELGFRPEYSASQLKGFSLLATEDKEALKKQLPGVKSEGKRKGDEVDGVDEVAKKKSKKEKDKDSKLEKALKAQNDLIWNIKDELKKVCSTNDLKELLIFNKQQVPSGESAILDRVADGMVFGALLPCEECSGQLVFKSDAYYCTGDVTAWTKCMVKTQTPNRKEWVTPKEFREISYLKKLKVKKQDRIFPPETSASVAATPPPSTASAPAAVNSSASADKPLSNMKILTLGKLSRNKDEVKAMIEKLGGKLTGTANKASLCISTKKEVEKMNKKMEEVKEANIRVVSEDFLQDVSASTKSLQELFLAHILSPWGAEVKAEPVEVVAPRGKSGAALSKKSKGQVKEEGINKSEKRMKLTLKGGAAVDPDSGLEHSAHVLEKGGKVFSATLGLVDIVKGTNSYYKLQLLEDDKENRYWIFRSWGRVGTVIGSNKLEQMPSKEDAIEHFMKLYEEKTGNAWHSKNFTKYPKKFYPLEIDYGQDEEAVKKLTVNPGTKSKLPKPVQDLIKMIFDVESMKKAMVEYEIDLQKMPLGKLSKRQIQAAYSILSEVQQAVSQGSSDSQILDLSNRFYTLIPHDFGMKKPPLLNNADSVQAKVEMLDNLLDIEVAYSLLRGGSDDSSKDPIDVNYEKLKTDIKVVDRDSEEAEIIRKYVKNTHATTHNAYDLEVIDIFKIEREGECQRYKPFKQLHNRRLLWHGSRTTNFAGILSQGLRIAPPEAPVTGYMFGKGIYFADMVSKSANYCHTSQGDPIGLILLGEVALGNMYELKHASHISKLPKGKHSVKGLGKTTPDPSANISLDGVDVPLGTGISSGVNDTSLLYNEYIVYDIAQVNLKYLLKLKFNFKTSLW
How it was run: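 Commercial PARP-1 enzyme was activated by either H4 histone or endonuclease-digested plasmid DNA, with NAD and inhibitor or water, in PARP-1 reaction buffer (Tris pH 8.0, MgCl2, Triton X-100). Reactions ran 30 min at room temperature. pADPr was detected by SDS-PAGE and anti-pADPr Western blot, relative to DMSO-treated mixtures. Inhibitors were tested at 10 μM.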

hCYP2D6, sequence (P10635 whole entry): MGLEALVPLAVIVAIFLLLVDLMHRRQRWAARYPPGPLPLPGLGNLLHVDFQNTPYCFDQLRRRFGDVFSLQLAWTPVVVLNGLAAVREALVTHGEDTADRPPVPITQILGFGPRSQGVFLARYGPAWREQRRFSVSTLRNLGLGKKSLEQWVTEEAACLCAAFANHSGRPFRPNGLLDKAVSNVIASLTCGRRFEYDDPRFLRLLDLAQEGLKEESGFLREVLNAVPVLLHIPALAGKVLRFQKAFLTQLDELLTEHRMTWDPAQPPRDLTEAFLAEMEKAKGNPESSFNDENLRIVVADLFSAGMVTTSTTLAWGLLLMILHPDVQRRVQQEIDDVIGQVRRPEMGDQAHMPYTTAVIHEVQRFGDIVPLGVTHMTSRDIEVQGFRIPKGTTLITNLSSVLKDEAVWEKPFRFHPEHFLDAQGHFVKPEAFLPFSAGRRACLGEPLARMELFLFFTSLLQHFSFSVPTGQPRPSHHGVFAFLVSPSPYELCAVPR

| SMILES | IC50 [1] | IC20 [2] | IC50 [2] | IC70 [2] | IC90 [2] | remaining at 1 h, 1 μM [3] | IC50 [4] | half-life at 1 μM [5] | microsomal CLint at 1 μM [5] | remaining at 1 h, 1 μM [5] | ED20 [6] | ED50 [6] | ED70 [6] | ED90 [6] | half-life at 1 μM ([7]; mouse plasma) | IC20 [8] | IC50 [8] | IC70 [8] | IC90 [8] | solubility at 90 min [9] | also measured |
| --- | --- | --- | --- | --- | --- | --- | --- | --- | --- | --- | --- | --- | --- | --- | --- | --- | --- | --- | --- | --- | --- |
| C[N+]1(CC(=O)OC2CCCCCCCCCCC2)CCCCCC1.[I-] [MC-270017, 1-(2-(Cyclododecyloxy)-2-oxoethyl)-1-methylazepan-1 ium iodide] | 4.4 µM | 10.2 µM | 17.5 µM | 24.2 µM | 40.8 µM | 87% | 1.7 µM | 1.2 min | 1200 µL/min/mg | 95% | 10.6 µM | 20.9 µM | 31.6 µM | 61.1 µM | 35.9 min | 0.9 µM | 2.3 µM | 4.1 µM | 10.1 µM | 140 µM | IC50 [10]: > 10 µM |
| CNC(=O)c1ccc(N2C(=S)N(c3ccc(C#N)c(C(F)(F)F)c3)C(=O)C2(C)C)cc1F [Enzalutamide] | – | – | – | – | – | – | – | – | – | – | – | – | – | – | – | – | – | – | – | – | effect on PSA expression [11]: negligible inhibitory effect |
| CC1(C)CC[N+](C)(CC(=O)OC2CCCCCCCCCCC2)CC1.[I-] [MC-270019, 1-(2-(Cyclododecyloxy)-2-oxoethyl)-1,4,4-trimethylpiperidin-1-ium iodide] | 9.93 µM | 6.9 µM | 14.6 µM | 23.1 µM | 48.1 µM | 84% | 4.67 µM | 1.2 min | 1150 µL/min/mg | 92% | 10.9 µM | 24.6 µM | 40.4 µM | 89.1 µM | 19.6 min | 1.3 µM | 3.1 µM | 5.2 µM | 12.2 µM | 95.2 µM | IC50 [10]: > 10 µM |
| Cl.O=C(CN1CCCCC1)NC1CCCCCCCCCCC1 [FC-7219, N-cyclododecyl-2-(piperidin-1-yl)acetamide hydrochloride] | – | – | – | – | – | – | – | – | – | – | – | – | – | – | – | – | – | – | – | – | effect on R1881-mediated AR transcriptional activity [12]: only weak inhibitory effects; effect on viability [2]: no significant effect; effect on the PARP1 enzymatic activity in PC cells [13]: insignificant effect; effect on viability [6]: no significant effect; effect on viability [8]: no significant effect |
| C[C@]1(c2nc3c(C(N)=O)cccc3[nH]2)CCCN1 [Veliparib, reference compound] | – | 9.7 µM | 70.5 µM | 237 µM | 1630 µM | – | – | – | – | – | 6.7 µM | 36.7 µM | 104.0 µM | 547.2 µM | – | 10.6 µM | 55.6 µM | 153 µM | 768 µM | – | effect on R1881-mediated AR transcriptional activity [12]: only weak inhibitory effects |
| CNCc1ccc(-c2[nH]c3cc(F)cc4c3c2CCNC4=O)cc1 [Rucaparib, reference compound] | – | 1 µM | 7 µM | 23.2 µM | 157 µM | – | – | – | – | – | 0.9 µM | 5.0 µM | 14.8 µM | 82.7 µM | – | – | 26.7 µM | 52.6 µM | 155 µM | – | effect on R1881-mediated AR transcriptional activity [12]: only weak inhibitory effects |
| Cl.O=C(CN1CCCCC1)OC1CCCCCCCCCCC1 [FC-7218, Cyclododecyl 2-(piperidin-1-yl)acetate hydrochloride] | – | – | – | – | – | – | – | – | – | – | – | – | – | – | – | – | – | – | – | – | effect on R1881-mediated AR transcriptional activity [12]: only weak inhibitory effects; effect on viability [2]: no significant effect; effect on the PARP1 enzymatic activity in PC cells [13]: insignificant effect; effect on viability [6]: no significant effect; effect on viability [8]: no significant effect |
| C[N+]1(CC(=O)OC2CCCCCCCCCCC2)CCSCC1.[I-] [MC-270021, 4-(2-(Cyclododecyloxy)-2-oxoethyl)-4-methylthiomorpholin-4-ium iodide] | 9.25 µM | 4.9 µM | 60.6 µM | 282 µM | 3270 µM | 88% | 3.92 µM | 1.3 min | 1070 µL/min/mg | 85% | – | – | – | – | 118 min | 4.2 µM | 11.2 µM | 20.3 µM | 52.1 µM | 110 µM | IC50 [10]: > 10 µM |
| C[N+]1(CC(=O)OC2CCCCCCCCCCC2)CCCC1.[I-] [MC-270016, 1-(2-(Cyclododecyloxy)-2-oxoethyl)-1-methylpyrrolidin-1-ium iodide] | 8.54 µM | 9.6 µM | 22.4 µM | 37.4 µM | 85 µM | 98% | 2.98 µM | 1.9 min | 721 µL/min/mg | 92% | 13.3 µM | 38.6 µM | 73.9 µM | 208.1 µM | 57.2 min | 0.9 µM | 3 µM | 6.1 µM | 19.4 µM | 125 µM | IC50 [10]: > 10 µM |
| C[N+]1(CC(=O)NC2CCCCCCCCCCC2)CCCCC1.[I-] [FC-7220, 1-[(Cyclododecylcarbamoyl)methyl]-1-methylpiperidin-1-ium iodide] | 2.37 µM | 9.6 µM | 36.8 µM | 83.7 µM | 310 µM | 101% | 1.93 µM | 1.6 min | 850 µL/min/mg | 100% | 10.0 µM | 37.2 µM | 82.7 µM | 296.1 µM | > 240 min | 5.1 µM | 15.2 µM | 29.4 µM | 84.2 µM | 191 µM | effect on R1881-mediated AR transcriptional activity [12]: only weak inhibitory effects; PARP-1 inhibitory activity in cell free system [14]: reduced anti-PARP-1 activity; IC50 [10]: > 10 µM |
| CCN(CC)CCOC(=O)c1ccc(N)cc1 [procaine, reference compound] | – | – | – | – | – | – | – | – | – | – | – | – | – | – | – | – | – | – | – | – | stable in PBS ([7]; PBS pH 7.4, 1 μM, 60 min, 37°C, typical value): 100%; degraded in plasma ([7]; mouse plasma, 1 μM, 60 min, 37°C, typical value): > 95% |
| O=C(CN1CCC1)OC1CCCCCCCCCCC1 [MC-270008, Cyclododecyl 2-(azetidin-1-yl)acetate] | – | – | – | – | – | – | – | – | – | – | – | – | – | – | – | – | – | – | – | – | PARP-1 inhibitory activity in cell free system [14]: diminished capacity to inhibit PARP-1; effect on the PARP1 enzymatic activity in PC cells [13]: insignificant effect |
